The text below walks through data of ChEMBL document CHEMBL4325879, “Optimization of substituted cinnamic acyl sulfonamide derivatives as tubulin polymerization inhibitors with anticancer activity” (Bioorg Med Chem Lett, 2018).

Experiment [1] concerns the target Tubulin (Bos taurus, UniProt Q6B856+Q862L2+Q862F3). The experiment is described as follows: Inhibition of bovine brain tubulin polymerization after 20 mins in presence of GTP by spectrophotometric analysis.
Experiment [2] concerns MCF7. Nature of the experiment: Antiproliferative activity against human MCF7 cells after 48 hrs by MTT assay. It counts as functional, cell-based. The note with it: MCF7, 48 h. A digest of the protocol: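 MCF-7 human breast cancer cells exposed to compounds for 48 h. Cytotoxicity read by MTT assay. IC50 taken as the concentration giving 50% inhibition of cell growth.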
In general terms: Tetrazolium assays rely on reduction of a dye to a coloured formazan, in cell work by metabolically active cells.

As usually defined, the IC50 is the concentration needed to halve the response being measured. As a reminder, the pIC50 is the IC50 on a negative log10 scale, so that one unit is a factor of ten.

SMILES strings stand for the structures. In brackets after ≈: the same amount, converted by molar mass. A value given as a limit tells only on which side of the number the result lay.

Turning to `O=C(/C=C/c1ccc2c(c1)OCO2)NS(=O)(=O)c1ccc(Br)cc1`, the concentration for half-maximal inhibition (IC50) in experiment [1] is 51.59 µM; in experiment [2], 89 µg/mL (≈ 217 µM). Besides, the pIC50 in experiment [1] turned out to be 4.288.
For `Cc1ccc(S(=O)(=O)NC(=O)/C=C/c2ccc3c(c2)OCCCO3)cc1`, the IC50 is more than 100 µM in experiment [1] and more than 100 µg/mL in experiment [2].
`O=C(/C=C/c1ccc2c(c1)OCCCO2)NS(=O)(=O)c1ccc(Br)cc1`: the IC50 in experiment [1] is more than 100 µM; in experiment [2] it was more than 100 µg/mL.
Regarding `O=C(/C=C/c1ccc2c(c1)OCCO2)NS(=O)(=O)c1ccccc1`, in experiment [1], the IC50 turned out to be 5.47 µM and the negative-log IC50 (pIC50) amounted to 5.262. Moreover, the half-inhibitory concentration (IC50) in experiment [2] was 2.16 µg/mL (≈ 6.25 µM).
The corresponding values for `Cc1ccc(S(=O)(=O)NC(=O)/C=C/c2ccc3c(c2)OCO3)cc1` are 40.85 µM, 4.389 and 48.9 µg/mL (≈ 142 µM).
For `O=C(/C=C/c1ccc2c(c1)OCCO2)NS(=O)(=O)c1ccc(Br)cc1`, the 50% inhibitory concentration (IC50) in experiment [1] was more than 100 µM; in experiment [2], more than 100 µg/mL.
For `O=C(/C=C/c1ccc2c(c1)OCO2)NS(=O)(=O)c1ccc(F)cc1`, the figures for the IC50 in experiment [1] and in experiment [2] were 76.9 µM and 74 µg/mL (≈ 212 µM), respectively. The pIC50 in experiment [1] worked out at 4.114.
Turning to `O=C(/C=C/c1ccc2c(c1)OCCO2)NS(=O)(=O)c1ccc(Cl)cc1`, the IC50 in experiment [1] was 87.92 µM; in experiment [2], 51.3 µg/mL (≈ 135 µM). For the same molecule, the pIC50 in experiment [1] was 4.056.
`Cc1ccc(S(=O)(=O)NC(=O)/C=C/c2ccc3c(c2)OCCO3)cc1`: in experiment [1], the IC50 turned out to be 93.33 µM and the pIC50 is recorded as 4.03. The half-inhibitory concentration (IC50) in experiment [2] is more than 100 µg/mL.
As to `O=C(/C=C/c1ccc2c(c1)OCO2)NS(=O)(=O)c1ccccc1`, in experiment [1], the IC50 is 0.88 µM and the pIC50 came to 6.056. Moreover, the IC50 in experiment [2] came out at 0.17 µg/mL (≈ 0.513 µM).
With `O=C(/C=C/c1ccc2c(c1)OCCCO2)NS(=O)(=O)c1ccccc1`, in experiment [1], the IC50 was found to be 49.01 µM and the pIC50 was found to be 4.31. Moreover, the IC50 in experiment [2] was 53.9 µg/mL (≈ 150 µM).
The corresponding values for `O=C(/C=C/c1ccc2c(c1)OCO2)NS(=O)(=O)c1ccc(Cl)cc1` are 94.72 µM, 4.024 and 47.3 µg/mL (≈ 129 µM).
Turning to `O=C(/C=C/c1ccc2c(c1)OCCCO2)NS(=O)(=O)c1ccc(F)cc1`, the IC50 in experiment [1] was more than 100 µM; in experiment [2] it was more than 100 µg/mL.
`COc1cc2c(c(OC)c1OC)-c1ccc(OC)c(=O)cc1[C@@H](NC(C)=O)CC2` [COLCHICINE] had an IC50 in experiment [2] of 0.33 µg/mL (≈ 0.826 µM).
In the case of `O=C(/C=C/c1ccc2c(c1)OCCCO2)NS(=O)(=O)c1ccc(Cl)cc1`, the IC50 in experiment [1] was more than 100 µM; in experiment [2], more than 100 µg/mL.
As for `O=C(/C=C/c1ccc2c(c1)OCCO2)NS(=O)(=O)c1ccc(F)cc1`, in experiment [1], the IC50 is 27.46 µM and the pIC50 is given as 4.562. Besides, half-maximal inhibition in experiment [2] (IC50) required 52.1 µg/mL (≈ 143 µM).
